{"data": "Published values collected from several papers", "BRWD1 BD2": "Bromodomain and WD repeat-containing protein 1, BD2 (BRWD1, Homo sapiens, UniProt Q9NSI6)", "PTGS2": "Prostaglandin G/H synthase 2 (PTGS2, Homo sapiens, UniProt P35354)", "NUAK1": "NUAK family SNF1-like kinase 1 (NUAK1, Homo sapiens, UniProt O60285)", "BRDT BD2": "Bromodomain testis-specific protein, BD2 (BRDT, Homo sapiens, UniProt Q58F21)", "DYRK3": "Dual specificity tyrosine-phosphorylation-regulated kinase 3 (DYRK3, Homo sapiens, UniProt O43781)", "DYRK1B": "Dual specificity tyrosine-phosphorylation-regulated kinase 1B (DYRK1B, Homo sapiens, UniProt Q9Y463)", "note": "Protocols differ between the studies behind these lines."}
{"Structure (SMILES)": "Oc1ccc(-c2nc(-c3ccncc3)c(-c3ccc(F)cc3)[nH]2)cc1", "target": "BRWD1 BD2", "test": "thermal stability, DSF", "setting": "10 µM", "quantity": "ΔTm", "result": "-0.73 °C"}
{"Structure (SMILES)": "CCN1CCN(Cc2ccc(NC(=O)c3ccc(C)c(Oc4ccnc5[nH]ccc45)c3)cc2C(F)(F)F)CC1", "target": "Inositol-tetrakisphosphate 1-kinase (Homo sapiens, UniProt Q13572)", "test": "target engagement in cells, inhibitor, chemoproteomics", "system": "Huh-7", "setting": "1 µM", "quantity": "inhibition", "result": "-10.6%"}
{"Structure (SMILES)": "C=C[C@@]1(C)C=C2CC[C@@H]3[C@](C)(CCC[C@@]3(C)C(=O)O)[C@H]2CC1", "target": "PTGS2", "test": "enzyme activity, inhibitor", "setting": "0.24 µg/mL", "quantity": "inhibition", "result": "0%"}
{"Structure (SMILES)": "NS(=O)(=O)c1ccc(CNc2nc(Nc3cccc(NC(=O)N4CCCC4)c3)ncc2Br)cc1", "target": "NUAK1", "test": "enzyme activity, inhibitor, radiometric", "setting": "1 µM", "quantity": "remaining activity", "result": "11%"}
{"Structure (SMILES)": "Cc1cnc(Nc2ccc(OCCN3CCCC3)cc2)nc1Nc1cccc(S(=O)(=O)NC(C)(C)C)c1", "target": "BRDT BD2", "test": "thermal stability, DSF", "setting": "10 µM", "quantity": "ΔTm", "result": "2.69 °C"}
{"Structure (SMILES)": "COc1cccc(Nc2nc3cc(C(=O)O)ccc3c3cnccc23)c1", "target": "DYRK3", "test": "enzyme activity, inhibitor, radiometric", "setting": "1 µM", "quantity": "remaining activity", "result": "2%"}
{"Structure (SMILES)": "O=c1cc(-c2ccc(O)cc2)oc2cc(O)cc(O)c12", "target": "PTGS2", "test": "enzyme activity, inhibitor", "setting": "0.12 µg/mL", "quantity": "inhibition", "result": "3.07%"}
{"Structure (SMILES)": "N=C(N)NCCC[C@H](NC(=O)[C@H](CC(=O)O)NC(=O)[C@H](Cc1c[nH]c2ccccc12)NC(=O)[C@H](CCCNC(=N)N)NC(=O)[C@@H](N)Cc1ccccc1)C(=O)N[C@@H](Cc1ccccc1)C(=O)NCC(=O)O", "target": "Melanocyte-stimulating hormone receptor (Mc1r, Mus musculus, UniProt Q01727)", "test": "cAMP, agonist", "system": "HEK293", "quantity": "Emax", "result": "30%"}
{"Structure (SMILES)": "O=C(O)c1ccc2c(c1)nc(Nc1ccc(Cl)cc1)c1ncncc12", "target": "DYRK3", "test": "enzyme activity, inhibitor, radiometric", "setting": "1 µM", "quantity": "remaining activity", "result": "9%"}
{"Structure (SMILES)": "CCOc1ccc2cc(-c3nn(CC4CCN(C)CC4)c4ncnc(N)c34)ccc2c1", "target": "Calmodulin-domain protein kinase 1 (CDPK1, Toxoplasma gondii, UniProt Q9BJF5)", "test": "thermal stability, DSF", "setting": "20 µM", "quantity": "ΔTm", "result": "12.3 °C"}
{"Structure (SMILES)": "COC(=O)c1ccc(O)cc1", "target": "PTGS2", "test": "enzyme activity, inhibitor", "setting": "0.49 µg/mL", "quantity": "inhibition", "result": "0%"}
{"Structure (SMILES)": "Nc1ncnc2occ(-c3ccc(NC(=O)Nc4cc(C(F)(F)F)ccc4F)cc3)c12", "target": "Mitogen-activated protein kinase kinase kinase 15 (MAP3K15, Homo sapiens, UniProt Q6ZN16)", "test": "cell-free assay, inhibitor", "setting": "20 µM", "quantity": "remaining signal", "result": "39%"}
{"Structure (SMILES)": "O=c1cc(-c2ccc(O)c(O)c2)oc2cc(O)cc(O)c12", "target": "PTGS2", "test": "enzyme activity, inhibitor", "setting": "0.12 µg/mL", "quantity": "inhibition", "result": "21.6%"}
{"Structure (SMILES)": "Cn1cc(C(=O)Nc2cccc(C(=O)O)c2)ccc1=O", "target": "CREB-binding protein, bromodomain (CREBBP, Homo sapiens, UniProt Q92793)", "test": "thermal stability, DSF", "setting": "100 µM", "quantity": "ΔTm", "result": "1.9 °C"}
{"Structure (SMILES)": "O=C(O)c1ccc2c(c1)nc(NCCc1cccc(F)c1)c1ccncc12", "target": "DYRK1B", "test": "enzyme activity, inhibitor, radiometric", "setting": "1 µM", "quantity": "remaining activity", "result": "106%"}
{"Structure (SMILES)": "NS(=O)(=O)c1ccc(Nc2nc(-c3ccc(F)cc3)c3ccccc3n2)cc1", "target": "BRWD1 BD2", "test": "binding, competition with immobilised ligand", "setting": "1 µM", "quantity": "remaining binding", "result": "88%"}
{"Structure (SMILES)": "C[S+]([O-])c1ccc(-c2nc(-c3ccncc3)c(-c3ccc(F)cc3)[nH]2)cc1 (stereo not shown)", "target": "Transcription intermediary factor 1-beta (TRIM28, Homo sapiens, UniProt Q13263)", "test": "thermal stability, DSF", "setting": "10 µM", "quantity": "ΔTm", "result": "1.43 °C"}
{"Structure (SMILES)": "O=C(O)c1ccc2c(c1)nc(NCCc1ccccc1)c1ncncc12", "target": "DYRK3", "test": "enzyme activity, inhibitor, radiometric", "setting": "1 µM", "quantity": "remaining activity", "result": "25%"}
{"Structure (SMILES)": "Cc1cc2c(cc1N1C(=O)c3cccc4c(Cl)ccc(c34)C1=O)n(C)c(=O)n2C", "target": "BRDT BD2", "test": "thermal stability, DSF", "setting": "10 µM", "quantity": "ΔTm", "result": "-1 °C"}
{"Structure (SMILES)": "O=C(O)c1ccc2c(c1)nc(Nc1ccc3ccccc3c1)c1ccncc12", "target": "DYRK1B", "test": "enzyme activity, inhibitor, radiometric", "setting": "1 µM", "quantity": "remaining activity", "result": "84%"}
{"Structure (SMILES)": "O=C(NCCCNc1nc(Nc2cccc(NC(=O)N3CCCC3)c2)ncc1C1CC1)C1CCC1", "target": "NUAK1", "test": "enzyme activity, inhibitor, radiometric", "setting": "1 µM", "quantity": "remaining activity", "result": "51%"}
{"Structure (SMILES)": "COc1ccc(-c2cc(=O)c3c(O)cc(O[C@@H]4O[C@H](CO)[C@@H](O)[C@H](O)[C@H]4O)cc3o2)cc1O", "target": "PTGS2", "test": "enzyme activity, inhibitor", "setting": "31.25 µg/mL", "quantity": "inhibition", "result": "100%"}
{"Structure (SMILES)": "N#Cc1cccc(Nc2nc3cc(C(=O)O)ccc3c3cnccc23)c1", "target": "DYRK1B", "test": "enzyme activity, inhibitor, radiometric", "setting": "1 µM", "quantity": "remaining activity", "result": "10%"}
{"Structure (SMILES)": "CC(CCC(=O)NCC(=O)O)C1CCC2C3CCC4CC(O)CCC4(C)C3CC(O)C12C (stereo not shown)", "target": "Serine hydroxymethyltransferase, mitochondrial (SHMT2, Homo sapiens, UniProt P34897)", "test": "thermal stability", "setting": "50 µM", "quantity": "ΔTm", "result": "12.3 °C"}
{"Structure (SMILES)": "N#Cc1cccc(Nc2nc3cc(C(=O)O)ccc3c3cncnc23)c1", "target": "DYRK1B", "test": "enzyme activity, inhibitor, radiometric", "setting": "1 µM", "quantity": "remaining activity", "result": "87%"}
{"Structure (SMILES)": "O=C(O)c1ccc(O)cc1", "target": "PTGS2", "test": "enzyme activity, inhibitor", "setting": "1.95 µg/mL", "quantity": "inhibition", "result": "41.7%"}
{"Structure (SMILES)": "O=C(O)c1ccc2c(c1)nc(Nc1ccccc1)c1ccncc12", "target": "DYRK3", "test": "enzyme activity, inhibitor, radiometric", "setting": "1 µM", "quantity": "remaining activity", "result": "7%"}
{"Structure (SMILES)": "CN(C)C1CCN(CC#Cc2nn(C3CCCC3)c3nc(NCc4ccccc4)ncc23)C1 (stereo not shown)", "target": "NUAK1", "test": "enzyme activity, inhibitor, FRET", "setting": "0.1 µM", "quantity": "inhibition", "result": "0%"}
